Screening results deposited in PubChem BioAssay by several laboratories.
Beta cell apopt = beta cell apoptosis inhibition; protection from apoptosis, % (concentration not given with the values); INS-1E cytokine-induced death, ATP luminescence, 48 h; percent of positive-control rescue, neutral wells zero; 0.8% of 300,000 active;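 active means Every replicate reaches about 75%, or at least half do and their mean reaches it too, limit read from the data; inconclusive means At least half of replicates reach the limit but their mean does not; inactive means Under half of replicates reach the limit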;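 further: higher means more ATP so stronger rescue from cytokine killing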
T cruzi inh = T. cruzi replication inhibition; AID 1885; 1.4% of 300,000 active; inhibition, % (no concentration beside the values); T. cruzi beta-gal in NIH3T3, luminescence, 90 h;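 active means mean inhibition across valid replicates above about 55%, limit read from the data; inconclusive means mean below that limit but half or more replicates reach it; inactive means mean below it, under half of replicates reach it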;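 further: signal also drops with host cell toxicity which is not excluded here; higher percent means less beta-gal luminescence so fewer parasites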
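Material: NIH/3T3 host cells with β-galactosidase reporter T. cruzi; Input: 5,000 host fibroblasts per well; Medium: DMEM, 2% fetal bovine serum; Compound: 50 nL DMSO compound solution per well; Schedule: 3 h host attachment, then at least 90 h co-culture; Detection: luminescent β-galactosidase signal after 60 min lysis.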
Mdm2-MdmX inh = inhibitors of human Mdm2/MdmX interaction; inhibition, % at 8 µM; 3% of 330,000 active; O15151+Q00987; SaOS-2 split-luciferase Mdm2/MdmX complementation, luminescence;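 active means inhibition of at least 50% at 8 µM in the primary screen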
Lmaj promast = Leishmania major promastigote growth inhibition. 9% of 200,000 active. AID 1063. inhibition, % at 10 µM. Leishmania major promastigotes, resazurin fluorescence viability; in the data active means inhibition above about 50%;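 further: promastigotes grown with compound for 44 hours at 28 °C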
CSC inhib = blocks cancer stem cells. cancer stem cell-like cells viability, luminescence. inhibition, % at 7.5 µM. 1.1% of 300,000 active; in the data active means inhibition above about 75%; inconclusive means no clear call, values can overlap the other calls; tested in HMLE shEcad cells
SKKanGAS inh = SKKanGAS growth inhibition; S. pyogenes SKKanGAS, kanamycin growth, BacTiter-Glo, 6 h; inhibition, % at 7.5 µM; 1.3% of 300,000 active; AID 1662;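 active means mean replicate score, as percent of positive control median, at least 50; inconclusive means mean below 50 but one replicate at or above 50; inactive means mean and every replicate below 50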;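 further: strain carries kanamycin resistance gene driven by streptokinase promoter and grows in 40 µg/ml kanamycin; loss of luminescence reflects streptokinase promoter inhibition or plain growth inhibition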
Mdm2-MdmX conf = confirmation of human Mdm2/MdmX interaction inhibitors | shares compounds with Mdm2-MdmX inh | Mdm2-MdmX binding, luminescent assay | inhibition, % at 8 µM | 55% of 10,000 active; in the data active means inhibition above about 40%
FLuc counter = counter-screen for Mdm2/MdmX inhibitors: full-length luciferase; SaOS-2 full-length luciferase counterscreen, luminescence; shares compounds with Mdm2-MdmX inh; 77% of 6,200 active; AID 504607; inhibition, % at 8 µM;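 active means mean inhibition at 8 µM reaching about 37%, which flags the compound as non-specific, limit read from the data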;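 further: p53-null SaOS-2 cells with luciferase driven by a doxycycline-inducible promoter; compound on cells about two nights before reading with doxycycline added after day one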
Of the large screens only hits and unclear results are named; the others gave an inactive call (follow-up assays come after a bar, where shown). Sampled rows, rich in hits. Any-hit rate of the full collection: about 9.4%.

O=C1CCCCC1Sc1nnc(-c2ccc3c(c2)OCO3)o1 (centres undefined)	Mdm2-MdmX inh 73 | Mdm2-MdmX conf 69 | FLuc counter 90
COc1cccc(-c2nn(-c3ccc(F)cc3)cc2C(=O)NCC2CCCO2)c1 (centres undefined)	none (no result: Lmaj promast)
CCOc1cc(CNCc2ccccc2)ccc1OCc1ccc(Cl)cc1	T cruzi inh 55.3, Mdm2-MdmX inh 55.0 (no result: Lmaj promast) | Mdm2-MdmX conf inactive
CN(C)CCCNC(=O)C[C@H]1C[C@H](C(=O)N2CCOCC2)[C@@]2(CCC3CCCC3)c3[nH]c4cc(-c5ccco5)ccc4c3CCN2C1=O	Mdm2-MdmX inh 95 (no result: Beta cell apopt, T cruzi inh, Lmaj promast, CSC inhib, SKKanGAS inh) | Mdm2-MdmX conf inactive
CCN(c1ccc(OC)cc1)S(=O)(=O)c1nnc(NC(=O)COc2ccc(F)cc2)s1	none (no result: Lmaj promast)
Cc1[nH]nc2ncc(C(=O)c3cc(F)ccc3O)cc12	Mdm2-MdmX inh 52 | Mdm2-MdmX conf inactive | FLuc counter 61
CS(=O)(=O)c1nc(-c2ccc(F)cc2)cc(C(F)(F)F)n1	T cruzi inh inconclusive (no result: Beta cell apopt, Mdm2-MdmX inh, CSC inhib)
Cc1cccc(C(=O)Oc2ccc(/C=N/NC(=O)c3ccc(O)cc3)cc2)c1	none (no result: Lmaj promast)
Oc1ccc2ccccc2c1N=Nc1ccccc1F	none (no result: Lmaj promast)
CC(C)(C)N1C(=O)Cc2c1nc(N)c1c(N)nc(N3CCCCC3CO)c(C#N)c21 (centres undefined)	Mdm2-MdmX inh 68 | Mdm2-MdmX conf inactive
CCc1ccc(OCCOCC(O)CNC(C)CC)cc1 (centres undefined)	none
O=C(c1cccc(S(=O)(=O)N2CCc3ccccc32)c1)N1CCN(c2ccccn2)CC1	Mdm2-MdmX inh 85 | Mdm2-MdmX conf 84 | FLuc counter 39
Cc1cc(C(=O)NC2Cc3ccccc3C2)c(C)o1	none (no result: Lmaj promast)
COc1ccc(CNC(=O)C[C@H]2C[C@H](C(=O)N3CCOCC3)[C@@]3(CCC4CCCC4)c4[nH]c5cc(-c6ccco6)ccc5c4CCN3C2=O)cc1OC	Mdm2-MdmX inh 53 (no result: Beta cell apopt, T cruzi inh, Lmaj promast, CSC inhib, SKKanGAS inh) | Mdm2-MdmX conf inactive
O=C(C[C@H]1C[C@H](C(=O)N2CCOCC2)[C@@]2(CCC3CCCC3)c3[nH]c4cc(-c5ccco5)ccc4c3CCN2C1=O)NCCN1CCOCC1	none (no result: Beta cell apopt, T cruzi inh, Lmaj promast, CSC inhib, SKKanGAS inh)
CCCC1/C(=N/O)CC(c2ccccc2)NC1c1ccccc1 (centres undefined)	Mdm2-MdmX inh 59.2 (no result: Beta cell apopt) | Mdm2-MdmX conf 62.3 | FLuc counter 64.1
Cc1ccc2ncccc2c1[N+](=O)[O-]	none
Cc1ccc(Cl)cc1N1CCN(Cc2cc(=O)n3ccsc3n2)CC1	none (no result: CSC inhib)
CCN(CC(=O)Nc1c(F)cccc1F)C(=O)C1=COCCO1	none (no result: Beta cell apopt, Lmaj promast)
COC(=O)Cn1c(=O)c(C(=O)CCl)c(N)n(Cc2ccccc2)c1=O	T cruzi inh inconclusive, Mdm2-MdmX inh 75 (no result: Lmaj promast) | Mdm2-MdmX conf 48 | FLuc counter 70
C/C(=N\NC(=O)c1nnn(-c2nonc2N)c1CN(C)c1ccccc1)c1ccc(O)cc1	none (no result: Lmaj promast)
COc1cc(/C=N/Nc2nc(Nc3ccc(C)cc3)nc(-n3nc(C)cc3C)n2)cc(OC)c1OC	T cruzi inh 58.1, Mdm2-MdmX inh 59.3, Lmaj promast 100.4, SKKanGAS inh 74.0 | Mdm2-MdmX conf 72.7 | FLuc counter 62.0
O=C(/C=C/c1c(F)cccc1Cl)N1CCc2ccccc2C1	none (no result: Lmaj promast)
Cc1ccc(C(=O)Nc2nc(-c3ccccn3)cs2)o1	Mdm2-MdmX inh 74, SKKanGAS inh 77 (no result: Lmaj promast) | Mdm2-MdmX conf 56 | FLuc counter 40
COc1ccc(NC(=O)c2ccc(NC(=O)c3cccs3)cc2)cc1	Mdm2-MdmX inh 67 (no result: Lmaj promast) | Mdm2-MdmX conf inactive
Cc1ccc(C)c(N2CCN(C(=O)CCc3nc(-c4ccccc4Br)no3)CC2)c1	none (no result: Beta cell apopt, T cruzi inh, Lmaj promast, CSC inhib, SKKanGAS inh)
COc1cc(C)c(C(=O)CC(=O)c2c(C)cc(OC)cc2C)c(C)c1	Beta cell apopt 75.0, T cruzi inh 66.2, Mdm2-MdmX inh 50.7, CSC inhib 132.1, SKKanGAS inh 96.3 (no result: Lmaj promast) | Mdm2-MdmX conf inactive
CCN1CCN(CCNC(=O)C2CCN(Cc3nc(-c4ccc(Cl)cc4)oc3C)CC2)CC1	Mdm2-MdmX inh 99.2 | Mdm2-MdmX conf 52.7 | FLuc counter 37.4
O=C(O)c1ccccc1C(=O)c1ccc(Sc2ccc(Cl)cc2)c([N+](=O)[O-])c1	none (no result: Lmaj promast)
Cc1cc(=O)oc2cc(OCC(=O)N3c4ccccc4CC3C)ccc12 (centres undefined)	Mdm2-MdmX inh 50.6 (no result: CSC inhib) | Mdm2-MdmX conf 62.0 | FLuc counter 46.3
COc1ccccc1NC(=O)c1cc(C(=O)Nc2ccccc2OC)cc(N2C(=O)CCC2=O)c1	none
Cn1nccc1C(=O)N/N=C/c1c(O)ccc2ccccc12	Beta cell apopt 100, Mdm2-MdmX inh 82 (no result: Lmaj promast) | Mdm2-MdmX conf 80 | FLuc counter inactive
Cn1c(=O)[nH]c(NCCc2ccc(O)cc2)c([N+](=O)[O-])c1=O	none (no result: Lmaj promast)
CC(=O)Nc1ccc(-c2csc(NC(=O)c3ccc(C)o3)n2)cc1	none
COc1ccc(-c2cc(-c3ccccc3)nc(SCC(=O)Nc3nccs3)c2C#N)cc1	Mdm2-MdmX inh 75.1 | Mdm2-MdmX conf inactive
CC(=O)c1sc(NC(=O)CN2C(=O)C3CC=CCC3C2=O)nc1-c1ccccc1 (centres undefined)	none (no result: Lmaj promast)
